Reference: article PMC4299864 (Chirality, 2013)

Experiments:
Format in all cases: cell-based
[1] = biological target: T1, human FPR1 (Homo sapiens, UniProt P21462); experiment: Ca2+ mobilization in HL-60 cells transfected with FPR1; settings: HL-60-FPR1 cells; for Ca2+ Mobilization Efficacy, FPR1: percent of the response induced by 5 nM fMLF; for EC50: read-out: Ca2+ Mobilization EC50, FPR1, mean of three independent experiments, N.A. = no activity, limits efficacy > 20 % and EC50 < 50 μM
T1 sequence (P21462 1-350): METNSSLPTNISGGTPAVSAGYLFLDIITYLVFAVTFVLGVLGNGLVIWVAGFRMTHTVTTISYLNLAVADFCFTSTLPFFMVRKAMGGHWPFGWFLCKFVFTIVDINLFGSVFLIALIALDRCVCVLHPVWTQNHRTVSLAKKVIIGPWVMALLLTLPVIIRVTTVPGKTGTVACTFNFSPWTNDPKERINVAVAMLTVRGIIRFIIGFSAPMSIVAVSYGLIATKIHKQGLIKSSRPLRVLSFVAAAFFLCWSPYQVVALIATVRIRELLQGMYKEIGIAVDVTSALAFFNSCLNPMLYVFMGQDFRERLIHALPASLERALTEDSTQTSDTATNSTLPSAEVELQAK
Procedure, shortened: (§1)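 Stably transfected HL-60 cells were grown in RPMI 1640 with 10% heat-inactivated FCS, 10 mM HEPES and G418 (1 mg/mL). Cells were loaded with Fluo-4 AM (1.25 μg/mL final) for 30 min at 37 °C in the dark, then resuspended in HBSS with Ca²⁺/Mg²⁺ at 2 × 10⁵ cells/well. Fluorescence (ex 485/em 538 nm) was read every 5 s for 240 s at room temperature after compound addition. Peak change over baseline was set against 5 nM fMLF (FPR1) or 5 nM WKYMVm (FPR2, FPR3) as 100%. Curves had 5–6 points, from three independent experiments.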

[2] = biological target: T2, human FPR3 (Homo sapiens, UniProt P25089); experiment: Ca2+ mobilization in HL-60 cells transfected with FPR3; settings: HL-60-FPR3 cells; for Ca2+ Mobilization Efficacy, FPR3: percent of the response induced by 5 nM WKYMVm; for EC50: read-out: Ca2+ Mobilization EC50, FPR3, mean of three independent experiments, N.A. = no activity, limits efficacy > 20 % and EC50 < 50 μM
T2 sequence (P25089 1-353): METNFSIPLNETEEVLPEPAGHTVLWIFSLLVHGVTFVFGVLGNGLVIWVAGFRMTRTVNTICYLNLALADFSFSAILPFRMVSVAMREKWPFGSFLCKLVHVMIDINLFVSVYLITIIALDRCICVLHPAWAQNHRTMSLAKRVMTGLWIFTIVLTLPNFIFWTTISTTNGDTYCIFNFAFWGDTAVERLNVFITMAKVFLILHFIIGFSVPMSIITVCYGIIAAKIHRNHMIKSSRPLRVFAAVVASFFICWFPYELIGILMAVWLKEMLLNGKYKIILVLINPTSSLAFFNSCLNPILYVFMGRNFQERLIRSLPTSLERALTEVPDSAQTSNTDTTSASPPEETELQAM
Procedure, shortened: as §1

[3] = biological target: T3, human FPR2 (Homo sapiens, UniProt P25090); experiment: Ca2+ mobilization in HL-60 cells transfected with FPR2; settings: HL-60-FPR2 cells; for Ca2+ Mobilization Efficacy, FPR2: percent of the response induced by 5 nM WKYMVm; for EC50: read-out: Ca2+ Mobilization EC50, FPR2, mean of three independent experiments, N.A. = no activity, limits efficacy > 20 % and EC50 < 50 μM
T3 sequence (P25090 1-351): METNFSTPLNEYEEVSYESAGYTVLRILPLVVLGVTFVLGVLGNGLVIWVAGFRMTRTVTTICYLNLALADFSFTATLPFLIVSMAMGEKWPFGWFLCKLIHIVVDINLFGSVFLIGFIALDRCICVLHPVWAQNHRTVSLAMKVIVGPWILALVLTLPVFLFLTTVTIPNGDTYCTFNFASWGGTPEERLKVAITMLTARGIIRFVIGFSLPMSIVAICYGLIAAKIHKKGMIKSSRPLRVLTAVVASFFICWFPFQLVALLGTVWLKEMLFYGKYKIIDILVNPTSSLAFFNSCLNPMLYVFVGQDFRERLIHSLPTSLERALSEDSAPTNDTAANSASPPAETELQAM
Procedure, shortened: as §1

Ca2+ Mobilization Efficacy, FPR1 [1] [%] | EC50 [1] [µM] | Ca2+ Mobilization Efficacy, FPR3 [2] [%] | EC50 [2] [µM] | Ca2+ Mobilization Efficacy, FPR2 [3] [%] | EC50 [3] [µM] | Compound
75 | 19.5 | 40 | 8.3 | 95 | 10.7 | C[C@H]1CC(c2ccccc2)=NN(CC(=O)Nc2ccc(Br)cc2)C1=O [S-(-)-4a, S-(-)-N-(4-Bromophenyl)-2-[5-methyl-6-oxo-3-phenyl-5,6-dihydropyridazin-1(4H)-yl] acetamide]
50 | – | – | – | 45 | – | Cc1cc(-c2ccccc2)nn(CC(=O)Nc2ccc(Br)cc2)c1=O [8a, N-(4-Bromophenyl)-2-[5-methyl-6-oxo-3-phenylpyridazin-1(6H)-yl]acetamide]
55 | 23.5 | – | – | 65 | 7 | CC1CC(c2ccccc2)=NN(CC(=O)Nc2ccc(Br)cc2)C1=O (racemic) [(±)-4a, (±)-N-(4-Bromophenyl)-2-[5-methyl-6-oxo-3-phenyl-5,6-dihydropyridazin-1(4H)-yl]acetamide]
80 | 24.4 | 40 | 7.1 | 85 | 10 | C[C@@H]1CC(c2ccccc2)=NN(CC(=O)Nc2ccc(Br)cc2)C1=O [R-(+)-4a, R-(+)-N-(4-Bromophenyl)-2-[5-methyl-6-oxo-3-phenyl-5,6-dihydropyridazin-1(4H)-yl] acetamide]
